Measured values from ChEMBL document CHEMBL3580565, “Synthesis and Biological Evaluation of Cyclopentaquinoline Derivatives as Nonsteroidal Glucocorticoid Receptor Antagonists” (J Med Chem, 2015).

Legend:
[1] = target: Estrogen receptor beta (Homo sapiens, UniProt Q92731); experiment: Displacement of fluormone ES2 from human recombinant estrogen receptor-beta expressed in insect Hi5 cells after 120 mins by fluorescence polarization assay; set-up: species or system BTI-TN-5B1-4
Outline: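 Assay run at Cerep. Fluorescence polarization with Fluormone ES2 tracer, using recombinant human ERα expressed in Sf9 cells and ERβ expressed in Hi5 cells.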

[2] = AUC (0 to t) in Sprague-Dawley rat at 10 mg/kg, po by LC/MS/MS analysis; format: ADME, organism-based; conditions: in vivo
Outline: (§1)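 Male Sprague–Dawley rats dosed orally (n = 4). Jugular vein blood sampled at 0.25, 0.5, 1, 2, 4, 6 and 24 h into heparin, plasma obtained by centrifugation. Concentrations determined by LC/MS/MS.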

[3] = system: Rattus norvegicus; experiment: Antidepressant-like activity in Wistar rat assessed as decrease in immobility time at 10 mg/kg, po administered at 1, 5, 23.5 hrs prior to testing measured for 5 mins by forced swimming test relative to vehicle-treated control; format: functional; set-up: scale not given: the % may be the effect or the level left
[4] = system: Rattus norvegicus; experiment: Antidepressant-like activity in Wistar rat assessed as immobility time at 30 mg/kg, po administered at 1, 5, 23.5 hrs prior to testing measured for 5 mins by forced swimming test (reference value: 211.3 to 232.2 secs); format: functional
[5] = system: Rattus norvegicus; experiment: Antidepressant-like activity in Wistar rat assessed as immobility time at 10 mg/kg, po administered at 1, 5, 23.5 hrs prior to testing measured for 5 mins by forced swimming test (reference value: 211.3 to 232.2 secs); format: functional
[6] = AUC (0 to t) in Sprague-Dawley rat at 1 mg/kg, iv by LC/MS/MS analysis; format: ADME, organism-based; conditions: in vivo
Outline: (§2)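 Single intravenous dose to male Sprague–Dawley rats (n = 4). Jugular vein blood drawn at 0.05, 0.25, 0.5, 1, 2, 4, 8 and 24 h, heparin anticoagulant, plasma separated by centrifugation. Plasma drug level measured by LC/MS/MS.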

[7] = AUC (0 to infinity) in Sprague-Dawley rat at 10 mg/kg, po by LC/MS/MS analysis; format: ADME, organism-based; set-up: dose 10 mg/kg, time infinity, route oral; conditions: in vivo; outline: as §1
[8] = Tmax in Sprague-Dawley rat at 10 mg/kg, po by LC/MS/MS analysis; format: ADME, organism-based; conditions: in vivo; outline: as §1
[9] = Total clearance in Sprague-Dawley rat at 1 mg/kg, iv by LC/MS/MS analysis; format: ADME, organism-based; conditions: in vivo; outline: as §2
[10] = Oral bioavailability (0 to infinity) in Sprague-Dawley rat at 10 mg/kg by LC/MS/MS analysis; format: ADME, organism-based; conditions: in vivo
Outline: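 Bioavailability from paired studies in male Sprague–Dawley rats: 1 mg/kg i.v. and 10 mg/kg p.o. (n = 4 each). Jugular vein heparinized plasma sampled up to 24 h, quantified by LC/MS/MS.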

[11] = target: T1, Progesterone receptor (Homo sapiens, UniProt P06401); experiment: Displacement of [3H]-progesterone from cytosolic fraction of human recombinant progesterone-B receptor by scintillation counting analysis
T1 sequence (P06401 whole entry): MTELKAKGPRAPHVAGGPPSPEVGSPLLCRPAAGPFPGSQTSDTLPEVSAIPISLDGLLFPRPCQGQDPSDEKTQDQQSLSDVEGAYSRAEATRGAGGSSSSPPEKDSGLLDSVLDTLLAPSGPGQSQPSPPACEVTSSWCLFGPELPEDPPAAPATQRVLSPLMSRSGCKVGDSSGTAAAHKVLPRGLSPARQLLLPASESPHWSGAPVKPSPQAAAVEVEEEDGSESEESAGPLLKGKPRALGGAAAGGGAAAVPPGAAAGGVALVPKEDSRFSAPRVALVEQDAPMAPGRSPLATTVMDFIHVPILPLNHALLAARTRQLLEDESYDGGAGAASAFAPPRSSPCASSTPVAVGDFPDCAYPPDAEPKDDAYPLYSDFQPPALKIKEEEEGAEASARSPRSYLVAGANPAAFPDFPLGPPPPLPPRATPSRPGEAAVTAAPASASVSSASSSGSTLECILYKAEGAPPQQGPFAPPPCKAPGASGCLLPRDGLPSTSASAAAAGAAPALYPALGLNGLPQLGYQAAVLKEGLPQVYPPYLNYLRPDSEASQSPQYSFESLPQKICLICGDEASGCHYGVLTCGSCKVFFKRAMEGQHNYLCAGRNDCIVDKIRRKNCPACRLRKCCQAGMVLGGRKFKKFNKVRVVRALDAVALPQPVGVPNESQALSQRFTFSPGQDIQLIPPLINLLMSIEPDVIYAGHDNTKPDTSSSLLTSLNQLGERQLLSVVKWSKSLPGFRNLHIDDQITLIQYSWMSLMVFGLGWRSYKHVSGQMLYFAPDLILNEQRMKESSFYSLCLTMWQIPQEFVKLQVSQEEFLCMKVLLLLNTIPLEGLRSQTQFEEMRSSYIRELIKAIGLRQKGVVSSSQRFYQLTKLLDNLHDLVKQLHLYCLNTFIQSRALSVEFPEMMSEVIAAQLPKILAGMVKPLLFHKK

[12] = target: T2, Mineralocorticoid receptor (Homo sapiens, UniProt P08235); experiment: Displacement of [3H]-aldosterone from cytosolic fraction of human recombinant mineralocorticoid receptor by scintillation counting analysis
T2 sequence (P08235 whole entry): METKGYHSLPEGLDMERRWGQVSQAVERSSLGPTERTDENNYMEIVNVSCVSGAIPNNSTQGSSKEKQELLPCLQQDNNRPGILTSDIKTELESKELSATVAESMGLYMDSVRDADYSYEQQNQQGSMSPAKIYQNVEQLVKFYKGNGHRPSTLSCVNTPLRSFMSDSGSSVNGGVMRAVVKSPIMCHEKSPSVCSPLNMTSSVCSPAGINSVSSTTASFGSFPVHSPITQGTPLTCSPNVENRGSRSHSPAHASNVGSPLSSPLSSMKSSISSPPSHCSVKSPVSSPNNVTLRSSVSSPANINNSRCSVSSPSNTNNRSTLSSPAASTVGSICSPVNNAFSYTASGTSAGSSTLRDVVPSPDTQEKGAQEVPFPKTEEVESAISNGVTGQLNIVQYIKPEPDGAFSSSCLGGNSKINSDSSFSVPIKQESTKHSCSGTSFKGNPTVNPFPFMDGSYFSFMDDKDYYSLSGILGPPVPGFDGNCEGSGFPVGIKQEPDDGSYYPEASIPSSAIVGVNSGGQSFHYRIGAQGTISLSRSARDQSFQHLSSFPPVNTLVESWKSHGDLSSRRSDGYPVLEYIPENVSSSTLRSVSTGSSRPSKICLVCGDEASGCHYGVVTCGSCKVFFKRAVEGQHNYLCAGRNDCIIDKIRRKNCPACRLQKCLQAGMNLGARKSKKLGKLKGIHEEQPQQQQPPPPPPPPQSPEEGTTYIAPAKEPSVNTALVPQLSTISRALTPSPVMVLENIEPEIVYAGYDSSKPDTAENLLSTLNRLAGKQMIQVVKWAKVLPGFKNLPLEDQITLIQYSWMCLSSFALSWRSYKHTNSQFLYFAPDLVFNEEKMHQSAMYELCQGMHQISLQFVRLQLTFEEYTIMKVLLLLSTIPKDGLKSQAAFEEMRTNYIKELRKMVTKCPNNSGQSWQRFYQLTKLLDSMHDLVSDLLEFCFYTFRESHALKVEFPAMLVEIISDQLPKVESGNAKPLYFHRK

Estrogen receptor beta, sequence (Q92731 whole entry): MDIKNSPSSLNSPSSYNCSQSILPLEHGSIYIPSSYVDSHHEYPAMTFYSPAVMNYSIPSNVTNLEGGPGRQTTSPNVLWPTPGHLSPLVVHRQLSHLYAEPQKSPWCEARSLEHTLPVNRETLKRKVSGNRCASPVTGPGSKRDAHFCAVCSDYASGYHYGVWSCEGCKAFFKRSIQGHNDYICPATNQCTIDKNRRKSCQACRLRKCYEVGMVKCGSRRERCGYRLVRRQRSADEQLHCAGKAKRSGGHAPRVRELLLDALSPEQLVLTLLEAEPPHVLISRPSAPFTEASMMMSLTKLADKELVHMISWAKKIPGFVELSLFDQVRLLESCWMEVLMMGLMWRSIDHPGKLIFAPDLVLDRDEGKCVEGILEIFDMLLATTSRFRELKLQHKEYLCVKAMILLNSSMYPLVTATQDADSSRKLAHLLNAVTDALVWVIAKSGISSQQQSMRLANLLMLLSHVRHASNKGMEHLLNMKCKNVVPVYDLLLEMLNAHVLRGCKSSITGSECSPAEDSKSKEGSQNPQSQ

- Ki [1]: > 2300 nM
- AUC(0-t) [2]: 2420 ng·h/mL
- AUC(0-t) [6]: 410 ng·h/mL
- AUC(0-inf) [7]: 2720 ng·h/mL
- Tmax [8]: 3.5 h
- clearance [9]: 37.1 mL/min/kg
- bioavailability [10]: 59%
- Ki [11]: 1480 nM
- Ki [12]: > 3000 nM
SMILES: Cc1noc(C)c1-c1cc2c(c3c1CCC3)NC(C)(C)C(=O)C2(C)C
- Activity [3]: 89.1%
- Time [4]: 170.7 s
- Time [5]: 206.8 s
